Key:
Ovis aries [1] = assay: Percent reduction in Trichostrongylus eggs per gram, after treatment with 300 mg/kg dose of compound in sheep perorally; format: functional, Egg; conditions: route oral
Ovis aries [2] = assay: Percent reduction in Cooperia eggs per gram, after treatment with 100 mg/kg dose of compound in sheep perorally; format: functional, Egg; conditions: route oral
Summary of the method: (§1)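 Naturally parasitized lambs received compound orally, either as the aqueous suspension by stomach tube or as finely ground powder in gelatin capsules by balling gun. Activity was judged by the clinical test method, as a significant decrease in posttreatment helminth egg counts.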

Canis familiaris [3] = species on record: Canis familiaris; assay: Percent reduction in Ancylostoma eggs per gram, after treatment with 250 mg/dog dose of compound in a single treatment; format: functional, Canis lupus familiaris, Egg
Summary of the method: (§2)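 Dogs naturally infected with Toxascaris leonina were experimentally infected with mixed Ancylostoma caninum and Uncinaria stenocephala larvae. Finely ground compound was given orally in gelatin capsules. Fecal egg counts were taken three times before and three times after treatment, and activity was taken as the fall in egg counts.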

Ovis aries [4] = assay: Percent reduction in Strongyloides eggs per gram, after treatment with 150 mg/kg dose of compound in sheep perorally; format: functional, Egg; conditions: route oral
Summary of the method: (§3)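 Naturally parasitized lambs, dosed orally either with a suspension by stomach tube or with finely ground compound in gelatin capsules by balling gun. Activity was scored by the clinical test method, meaning a significant fall in helminth egg counts after treatment.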

Ovis aries [5] = assay: Percent reduction in Nematodirus eggs per gram, after treatment with 100 mg/kg dose of compound in sheep perorally; format: functional, Egg; conditions: route oral
Summary of the method: (§4)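 Naturally parasitized lambs were dosed orally at the stated mg/kg. Dosing was either as a suspension of finely ground compound by stomach tube, or as ground compound weighed into gelatin capsules and given by balling gun. Activity was scored by the clinical test method: the decrease in posttreatment helminth eggs per gram.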

Ovis aries [6] = assay: Percent reduction in Strongyloides eggs per gram, after treatment with 100 mg/kg dose of compound in sheep perorally; format: functional, Egg; conditions: route oral; summary of the method: as §3
Ovis aries [7] = assay: Percent reduction in Haemonchus eggs per gram, after treatment with 400 mg/kg dose of compound in sheep perorally; format: functional, Egg; conditions: route oral; summary of the method: as §4
Ovis aries [8] = assay: Percent reduction in Trichuris eggs per gram, after treatment with 400 mg/kg dose of compound in sheep perorally; format: functional, Egg; conditions: route oral
Ovis aries [9] = assay: Percent reduction in Ostertagia eggs per gram, after treatment with 150 mg/kg dose of compound in sheep perorally; format: functional, Egg; conditions: route oral; summary of the method: as §4
Ovis aries [10] = assay: Percent reduction in Strongyloides eggs per gram, after treatment with 300 mg/kg dose of compound in sheep perorally; format: functional, Egg; conditions: route oral; summary of the method: as §3
Ovis aries [11] = assay: Percent reduction in Ostertagia eggs per gram, after treatment with 400 mg/kg dose of compound in sheep perorally; format: functional, Egg; conditions: route oral; summary of the method: as §3
Ovis aries [12] = assay: Percent reduction in Ostertagia eggs per gram, after treatment with 100 mg/kg dose of compound in sheep perorally; format: functional, Egg; conditions: route oral; summary of the method: as §4
Ovis aries [13] = assay: Percent reduction in Trichuris eggs per gram, after treatment with 100 mg/kg dose of compound in sheep perorally; format: functional, Egg; conditions: route oral
Ovis aries [14] = assay: Percent reduction in Trichostrongylus eggs per gram, after treatment with 200 mg/kg dose of compound in sheep perorally; format: functional, Egg; conditions: route oral
Ovis aries [15] = assay: Percent reduction in Trichostrongylus eggs per gram, after treatment with 400 mg/kg dose of compound in sheep perorally; format: functional, Egg; conditions: route oral
Mus musculus [16] = species on record: Mus musculus; assay: Percent clearance of Nematospiroides dubius from mouse oral treatment of 0.25 mg/mouse/day of compound; format: functional
Summary of the method: (§5)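 Mice naturally carrying Syphacia obvelata were experimentally infected with Nematospiroides dubius and Hymenolepis nana, then grouped after a 2-week prepatency. Finely ground compound was suspended in aqueous 0.10% carboxymethylcellulose, 0.04% polysorbate 80 and 0.0042% polyparaben, and 0.1 mL was given orally by cannula once daily for 4 days to five mice. Necropsy followed 2 days later, scoring presence or absence of each parasite. Control clearance was subtracted from the treated clearance.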

Ovis aries [17] = assay: Percent reduction in Haemonchus eggs per gram, after treatment with 200 mg/kg dose of compound in sheep perorally; format: functional, Egg; conditions: route oral; summary of the method: as §4
Ovis aries [18] = assay: Percent reduction in Oesophagostomum eggs per gram, after treatment with 150 mg/kg dose of compound in sheep perorally; format: functional, Egg; conditions: route oral; summary of the method: as §4
Ovis aries [19] = assay: Percent reduction in Ostertagia eggs per gram, after treatment with 300 mg/kg dose of compound in sheep perorally; format: functional, Egg; conditions: route oral; summary of the method: as §3
Canis familiaris [20] = species on record: Canis familiaris; assay: Percent reduction in Trichuris eggs per gram, after treatment with 200 mg/dog dose of compound in a single treatment; format: functional, Canis lupus familiaris, Egg
Canis familiaris [21] = species on record: Canis familiaris; assay: Percent reduction in Ancylostoma eggs per gram, after treatment with 200 mg/dog dose of compound in a single treatment; format: functional, Canis lupus familiaris, Egg; summary of the method: as §2
Ovis aries [22] = assay: Percent reduction in Moniezia eggs per gram, after treatment with 150 mg/kg dose of compound in sheep perorally; format: functional, Egg; conditions: route oral; summary of the method: as §4
Ovis aries [23] = assay: Percent reduction in Trichuris eggs per gram, after treatment with 300 mg/kg dose of compound in sheep perorally; format: functional, Egg; conditions: route oral
Canis familiaris [24] = species on record: Canis familiaris; assay: Percent reduction in Uncinaria eggs per gram, after treatment with 250 mg/dog dose of compound in a single treatment; format: functional, Canis lupus familiaris, Egg
Ovis aries [25] = assay: Percent reduction in Trichostrongylus eggs per gram, after treatment with 150 mg/kg dose of compound in sheep perorally; format: functional, Egg; conditions: route oral
Ovis aries [26] = assay: Percent reduction in Nematodirus eggs per gram, after treatment with 300 mg/kg dose of compound in sheep perorally; format: functional, Egg; conditions: route oral; summary of the method: as §4
Ovis aries [27] = assay: Percent reduction in Ostertagia eggs per gram, after treatment with 200 mg/kg dose of compound in sheep perorally; format: functional, Egg; conditions: route oral; summary of the method: as §3
Canis familiaris [28] = species on record: Canis familiaris; assay: Percent reduction in Ancylostoma eggs per gram, after treatment with 275 mg/dog dose of compound in a single treatment; format: functional, Canis lupus familiaris, Egg; summary of the method: as §2
Ovis aries [29] = assay: Percent reduction in Haemonchus eggs per gram, after treatment with 300 mg/kg dose of compound in sheep perorally; format: functional, Egg; conditions: route oral; summary of the method: as §4
Ovis aries [30] = assay: Percent reduction in Nematodirus eggs per gram, after treatment with 150 mg/kg dose of compound in sheep perorally; format: functional, Egg; conditions: route oral; summary of the method: as §4
Ovis aries [31] = assay: Percent reduction in Nematodirus eggs per gram, after treatment with 400 mg/kg dose of compound in sheep perorally; format: functional, Egg; conditions: route oral; summary of the method: as §4
Ovis aries [32] = assay: Percent reduction in Oesophagostomum eggs per gram, after treatment with 300 mg/kg dose of compound in sheep perorally; format: functional, Egg; conditions: route oral; summary of the method: as §4
Ovis aries [33] = assay: Percent reduction in Trichuris eggs per gram, after treatment with 150 mg/kg dose of compound in sheep perorally; format: functional, Egg; conditions: route oral
Ovis aries [34] = assay: Percent reduction in Oesophagostomum eggs per gram, after treatment with 100 mg/kg dose of compound in sheep perorally; format: functional, Egg; conditions: route oral; summary of the method: as §4
Mus musculus [35] = species on record: Mus musculus; assay: Percent clearance of Syphacaia obvelata from mouse after oral treatment of 0.25 mg/mouse/day of compound; format: functional; summary of the method: as §5
Ovis aries [36] = assay: Percent reduction in Strongyloides eggs per gram, after treatment with 400 mg/kg dose of compound in sheep perorally; format: functional, Egg; conditions: route oral; summary of the method: as §3
Ovis aries [37] = assay: Percent reduction in Strongyloides eggs per gram, after treatment with 200 mg/kg dose of compound in sheep perorally; format: functional, Egg; conditions: route oral; summary of the method: as §3
Canis familiaris [38] = species on record: Canis familiaris; assay: Percent reduction in Uncinaria eggs per gram, after treatment with 200 mg/dog dose of compound in a single treatment; format: functional, Canis lupus familiaris, Egg
Summary of the method: (§6)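 Dogs naturally infected with Toxascaris leonina were experimentally infected with mixed Ancylostoma caninum and Uncinaria stenocephala larvae. Finely ground compound was given orally in gelatin capsules. Three egg count determinations were made before and three after treatment in each experiment.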

Ovis aries [39] = assay: Percent reduction in Trichuris eggs per gram, after treatment with 200 mg/kg dose of compound in sheep perorally; format: functional, Egg; conditions: route oral
Canis familiaris [40] = species on record: Canis familiaris; assay: Percent reduction in Uncinaria eggs per gram, after treatment with 275 mg/dog dose of compound in a single treatment; format: functional, Canis lupus familiaris, Egg
Ovis aries [41] = assay: Percent reduction in Nematodirus eggs per gram, after treatment with 200 mg/kg dose of compound in sheep perorally; format: functional, Egg; conditions: route oral; summary of the method: as §4
Ovis aries [42] = assay: Percent reduction in Trichostrongylus eggs per gram, after treatment with 100 mg/kg dose of compound in sheep perorally; format: functional, Egg; conditions: route oral
Summary of the method: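 Lambs naturally parasitized with helminths. Finely ground compound was given orally, either as an aqueous suspension by stomach tube or weighed into gelatin capsules given by balling gun. Activity was assessed by the clinical test method: the reduction in helminth egg counts after treatment.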

Ovis aries [43] = assay: Percent reduction in Haemonchus eggs per gram, after treatment with 150 mg/kg dose of compound in sheep perorally; format: functional, Egg; conditions: route oral; summary of the method: as §1
Ovis aries [44] = assay: Percent reduction in Oesophagostomum eggs per gram, after treatment with 200 mg/kg dose of compound in sheep perorally; format: functional, Egg; conditions: route oral; summary of the method: as §4
Canis familiaris [45] = species on record: Canis familiaris; assay: Percent reduction in Toxascaris eggs per gram, after treatment with 200 mg/dog dose of compound in a single treatment; format: functional, Canis lupus familiaris, Egg; summary of the method: as §6
Ovis aries [46] = assay: Percent reduction in Haemonchus eggs per gram, after treatment with 100 mg/kg dose of compound in sheep perorally; format: functional, Egg; conditions: route oral; summary of the method: as §1
Mus musculus [47] = species on record: Mus musculus; assay: Percent clearance of Hymenolepis nana from mouse after oral treatment of 0.47 mg/mouse/day; format: functional; summary of the method: as §5
Mus musculus [48] = species on record: Mus musculus; assay: Percent clearance of Nematospiroides dubius from mouse after oral treatment of 0.47 mg/mouse/day; format: functional; summary of the method: as §5

Cc1ccc(/C(Cl)=N/Nc2ccccc2)cc1
84%: Reduction (Ovis aries [46])
79%: Reduction (Ovis aries [18])
0%: Reduction (Ovis aries [8]) | Reduction (Ovis aries [23]) | Reduction (Ovis aries [39])
96%: Reduction (Ovis aries [12])
73%: Reduction (Ovis aries [42])
20%: Parasite_Clearance (Mus musculus [16])
25%: Reduction (Ovis aries [33])
99.8%: Reduction (Canis familiaris [40])
100%: Reduction (Ovis aries [1]) | Reduction (Ovis aries [2]) | Reduction (Canis familiaris [3]) | Reduction (Ovis aries [4]) | Reduction (Ovis aries [5]) | Reduction (Ovis aries [7]) | Reduction (Ovis aries [9]) | Reduction (Ovis aries [10]) | Reduction (Ovis aries [11]) | Reduction (Ovis aries [14]) | Reduction (Ovis aries [15]) | Reduction (Ovis aries [17]) | Reduction (Ovis aries [19]) | Reduction (Canis familiaris [20]) | Reduction (Canis familiaris [21]) | Reduction (Ovis aries [22]) | Reduction (Canis familiaris [24]) | Reduction (Ovis aries [26]) | Reduction (Ovis aries [27]) | Reduction (Canis familiaris [28]) | Reduction (Ovis aries [29]) | Reduction (Ovis aries [30]) | Reduction (Ovis aries [31]) | Reduction (Ovis aries [32]) | Reduction (Ovis aries [34]) | Parasite_Clearance (Mus musculus [35]) | Reduction (Ovis aries [36]) | Reduction (Canis familiaris [38]) | Reduction (Ovis aries [41]) | Reduction (Ovis aries [43]) | Reduction (Ovis aries [44]) | Reduction (Canis familiaris [45])
98%: Reduction (Ovis aries [25])
99%: Reduction (Ovis aries [6])
37%: Reduction (Ovis aries [37])
29%: Reduction (Ovis aries [13])

Cl/C(=N\Nc1ccccc1)c1ccc(Br)cc1
100%: Parasite_Clearance (Mus musculus [47]) | Parasite_Clearance (Mus musculus [48])

Source: ChEMBL document CHEMBL1121917, “Structure--activity relationships in a broad-spectrum anthelmintic series. Acid chloride phenylhydrazones. 1. Aryl substitutions and chloride variations” (1981)
